Experimental data published in ChEMBL document CHEMBL1135709, “2,6-Di(omega-aminoalkyl)-2,5,6,7-tetrahydropyrazolo[3,4,5-mn]pyrimido[5,6,1-de]acridine-5,7-diones: novel, potent, cytotoxic, and DNA-binding agents” (J Med Chem, 2002).
pIC50: −log10 of the molar value.

What was measured:
[1] = test system: MCF7; assay: Percent growth of NCI cell line, breast: MCF-7 exposed for 48 hr at 10e-6 concentration; type: functional, Homo sapiens
How it was run: (§1)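 NCI panel cell lines exposed 48 h to 10^-8, 10^-6 and 10^-4 M drug; read-out is percent growth at each concentration.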

[2] = test system: HCT-15; assay: Percent growth of NCI cell line, colon: HCT-15 exposed for 48 hr at 10e-4 concentration; type: functional, Homo sapiens; how it was run: as §1
[3] = test system: HT-29; assay: In vitro cytotoxic potency against HT-29 (human colon adenocarcinoma) cell line.; type: functional, cell-based
[4] = Percent growth of NCI cell line, leucemia K562 exposed for 48 hr at 10e-6 concentration; type: functional, Homo sapiens; how it was run: as §1
[5] = test system: HCT-15; assay: Percent growth of NCI cell line, colon: HCT-15 exposed for 48 hr at 10e-8 concentration; type: functional, Homo sapiens; how it was run: as §1
[6] = test system: NCI-H460; assay: Percent growth of NCI cell line, lung-nsc: NCI-H460 exposed for 48 hr at 10e-6 concentration; type: functional, Homo sapiens; how it was run: as §1
[7] = test system: NCI-H460; assay: Percent growth of NCI cell line, lung-nsc: NCI-H460 exposed for 48 hr at 10e-8 concentration; type: functional, Homo sapiens; how it was run: as §1
[8] = test system: NCI-H460; assay: Percent growth of NCI cell line, lung-nsc: NCI-H460 exposed for 48 hr at 10e-4 concentration; type: functional, Homo sapiens; how it was run: as §1
[9] = test system: 786-0; assay: Percent growth of NCI cell line, renal: 786-0 exposed for 48 hr at 10e-6 concentration; type: functional, Homo sapiens; how it was run: as §1
[10] = test system: SNB-19; assay: Percent growth of NCI cell line, CNS: SNB-19 exposed for 48 hr at 10e-4 concentration; type: functional, Homo sapiens; how it was run: as §1
[11] = test system: LoVo; assay: Cytotoxicity activity on LoVo/Dx human adenocarcinoma cell line after 144 hr of drug exposure; type: functional, cell-based
How it was run: (§2)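 LoVo (sensitive) and LoVo/Dx (resistant) human colon adenocarcinoma cells seeded at 2.5 × 10^5 cells/mL medium; drug solutions added to culture.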

[12] = Percent growth of NCI cell line, leucemia K562 exposed for 48 hr at 10e-8 concentration; type: functional, Homo sapiens; how it was run: as §1
[13] = test system: 786-0; assay: Percent growth of NCI cell line, renal: 786-0 exposed for 48 hr at 10e-8 concentration; type: functional, Homo sapiens; how it was run: as §1
[14] = test system: Calf thymus DNA; assay: CT-DNA binding required to produce a 50% drop in fluorescence of DNA-bound ethidium.; type: nucleic-acid assay; settings: Bos taurus
How it was run: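 Ethidium displacement from calf thymus DNA in 10 mM Na2HPO4, 10 mM NaH2PO4, 1 mM EDTA, pH 7.0, containing 1.26 μM ethidium bromide and 1 μM CT-DNA. Drug added serially from ~5 mM DMSO stock; 20 °C; fluorescence excitation 546 nm, emission 595 nm. C50 = drug concentration lowering DNA-bound ethidium fluorescence by 50%, mean of three determinations.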

[15] = test system: DU-145; assay: Percent growth of NCI cell line, prostate: DU-145 exposed for 48 hr at 10e-6 concentration; type: functional, Homo sapiens; how it was run: as §1
[16] = test system: SNB-19; assay: Percent growth of NCI cell line, CNS: SNB-19 exposed for 48 hr at 10e-8 concentration; type: functional, Homo sapiens; how it was run: as §1
[17] = test system: MCF7; assay: Percent growth of NCI cell line, breast: MCF-7 exposed for 48 hr at 10e-8 concentration; type: functional, Homo sapiens; how it was run: as §1
[18] = Percent growth of NCI cell line, melanoma: LOX IMVI exposed for 48 hr at 10e-4 concentration; type: functional, Homo sapiens; how it was run: as §1
[19] = test system: LoVo; assay: Cytotoxicity activity on LoVo/Dx human adenocarcinoma cell line after 1 hr of drug exposure; type: functional, cell-based
How it was run: (§3)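 LoVo (sensitive) and LoVo/Dx (resistant) human colon adenocarcinoma cells seeded at 2.5 × 10^5 cells/mL medium; drug solutions added to culture. IC50 = drug concentration inhibiting cell growth by 50%, assays in triplicate.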

[20] = test system: LoVo; assay: Cytotoxicity activity on LoVo human adenocarcinoma cell line after 144 hr of drug exposure; type: functional, cell-based; how it was run: as §2
[21] = test system: LOX IMVI; assay: Percent growth of NCI cell line, melanoma: LOX IMVI exposed for 48 hr at 10e-8 concentration; type: functional, Homo sapiens; how it was run: as §1
[22] = test system: HCT-15; assay: Percent growth of NCI cell line, colon: HCT-15 exposed for 48 hr at 10e-6 concentration; type: functional, Homo sapiens; how it was run: as §1
[23] = test system: OVCAR-4; assay: Percent growth of NCI cell line, ovarian: OVCAR-4 exposed for 48 hr at 10e-4 concentration; type: functional, Homo sapiens; how it was run: as §1
[24] = test system: 786-0; assay: Percent growth of NCI cell line, renal: 786-0 exposed for 48 hr at 10e-4 concentration; type: functional, Homo sapiens; how it was run: as §1
[25] = Percent growth of NCI cell line, melanoma: LOX IMVI exposed for 48 hr at 10e-6 concentration; type: functional, Homo sapiens; how it was run: as §1
[26] = test system: DU-145; assay: Percent growth of NCI cell line, prostate: DU-145 exposed for 48 hr at 10e-8 concentration; type: functional, Homo sapiens; how it was run: as §1
[27] = Percent growth of NCI cell line, leucemia K562 exposed for 48 hr at 10e-4 concentration; type: functional, Homo sapiens; how it was run: as §1
[28] = test system: LoVo; assay: Cytotoxicity activity on LoVo human adenocarcinoma cell line after 1 hr of drug exposure; type: functional, cell-based; how it was run: as §3
[29] = test system: MCF7; assay: Percent growth of NCI cell line, breast: MCF-7 exposed for 48 hr at 10e-4 concentration; type: functional, Homo sapiens; how it was run: as §1
[30] = test system: DU-145; assay: Percent growth of NCI cell line, prostate: DU-145 exposed for 48 hr at 10e-4 concentration; type: functional, Homo sapiens; how it was run: as §1
[31] = test system: SNB-19; assay: Percent growth of NCI cell line, CNS: SNB-19 exposed for 48 hr at 10e-6 concentration; type: functional, Homo sapiens; how it was run: as §1
[32] = test system: OVCAR-4; assay: Percent growth of NCI cell line, ovarian: OVCAR-4 exposed for 48 hr at 10e-8 concentration; type: functional, Homo sapiens; how it was run: as §1
[33] = test system: OVCAR-4; assay: Percent growth of NCI cell line, ovarian: OVCAR-4 exposed for 48 hr at 10e-6 concentration; type: functional, Homo sapiens; how it was run: as §1

## CN(C)CCn1c(=O)c2ccc3c4c(nn3CCN(C)C)c3cc(N)ccc3n(c1=O)c24
[1]
  Growth: -6%
[2]
  Growth: -75%
[3]
  pIC50: 8.43
[4]
  Growth: 7%
[5]
  Growth: 54%
[6]
  Growth: -28%
[7]
  Growth: 16%
[8]
  Growth: -64%
[9]
  Growth: -44%
[10]
  Growth: -69%
[11]
  pIC50: 7.80
[12]
  Growth: 45%
[13]
  Growth: 23%
[14]
  C50: 0.0009 µM
[15]
  Growth: -11%
[16]
  Growth: 43%
[17]
  Growth: 62%
[18]
  Growth: -50%
[19]
  pIC50: 6.26
[20]
  pIC50: 9.28
[21]
  Growth: 47%
[22]
  Growth: -25%
[23]
  Growth: -51%
[24]
  Growth: -95%
[25]
  Growth: -28%
[26]
  Growth: 59%
[27]
  Growth: -15%
[28]
  pIC50: 6.89
[29]
  Growth: -65%
[30]
  Growth: -67%
[31]
  Growth: -14%
[32]
  Growth: 55%
[33]
  Growth: -47%
